According to ChEMBL document CHEMBL5329156, “Discovery and development of novel substituted monohydrazides as potent antifungal agents” (RSC Med Chem, 2023):
Values after ≈ are worked out from the molar mass of the structure shown.

Columns and labels:
[1] = test system: Clavispora lusitaniae; test: Antifungal activity against Clavispora lusitaniae AR Bank # 398 assessed as fungal growth inhibition by double dilution method; format: functional
Procedure, shortened: (§1)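 Broth microdilution after CLSI M27-A3/M38-A2 with minor changes. Single colony grown overnight in YPD at 35 °C, 200 rpm. Compound final range 0.06-31.3 µg/mL; incubated 48 h at 35 °C.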

[2] = test system: Aspergillus fumigatus; test: Antifungal activity against Aspergillus fumigatus NRRL 6113 assessed as fungal growth inhibition by double dilution method; format: functional
[3] = test system: Candida albicans; test: Antifungal activity against itraconazole/fluconazole resistant Candida albicans ATCC 90819 assessed as fungal growth inhibition by double dilution method; format: functional
Procedure, shortened: (§2)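 Broth microdilution after CLSI M27-A3/M38-A2 with minor modifications. A single colony was grown overnight in YPD at 35 °C with shaking at 200 rpm. Cells were mixed 1:1 with compound (final 0.06-31.3 µg/mL, from DMSO stocks) and incubated 48 h at 35 °C.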

[4] = test system: [Candida] auris; test: Antifungal activity against Candida auris AR Bank # 382 assessed as fungal growth inhibition by double dilution method; format: functional; settings: Candidozyma auris; procedure, shortened: as §1
[5] = test system: Candida duobushaemulonii; test: Antifungal activity against Candida duobushaemulonii AR Bank # 394 assessed as fungal growth inhibition by double dilution method; format: functional; settings: Candidozyma duobushaemuli; procedure, shortened: as §1
[6] = test system: Saccharomyces cerevisiae; test: Antifungal activity against Saccharomyces cerevisiae AR Bank # 400 assessed as fungal growth inhibition by double dilution method; format: functional; procedure, shortened: as §1
[7] = test system: [Candida] auris; test: Antifungal activity against Candida auris AR Bank # 390 assessed as fungal growth inhibition by double dilution method; format: functional; settings: Candidozyma auris; procedure, shortened: as §1
[8] = test system: Pichia kudriavzevii; test: Antifungal activity against Pichia kudriavzevii AR Bank # 397 assessed as fungal growth inhibition by double dilution method; format: functional; procedure, shortened: as §1
[9] = test system: [Candida] auris; test: Antifungal activity against Candida auris AR Bank # 386 assessed as fungal growth inhibition by double dilution method; format: functional; settings: Candidozyma auris; procedure, shortened: as §1
[10] = test system: HepG2; test: Cytotoxicity against human HepG2 cells assessed as reduction in cell viability upto 31.3 microg/ml; format: toxicity, cell-based; settings: dose < 31.3 µg/ml
Procedure, shortened: (§3)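 Cells in DMEM with 10% FBS and 1% Pen/Strep, seeded at 10,000 cells/well and held overnight at 37 °C, 5% CO2. Compounds added at final 31.3-0.12 µg/mL (0.05% DMSO vehicle) for 24 h. Resazurin then added for 6 h; fluorescence read at ex 560/em 590. Triton X-100 1% as positive control; values normalized to vehicle. Run in quadruplicate.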

[11] = test system: Candida duobushaemulonii; test: Antifungal activity against Candida duobushaemulonii AR Bank # 392 assessed as fungal growth inhibition by double dilution method; format: functional; settings: Candidozyma duobushaemuli; procedure, shortened: as §1
[12] = test system: Aspergillus nidulans; test: Antifungal activity against Aspergillus nidulans ATCC 38163 assessed as fungal growth inhibition by double dilution method; format: functional
[13] = test system: [Candida] auris; test: Antifungal activity against Candida auris AR Bank # 384 assessed as fungal growth inhibition by double dilution method; format: functional; settings: Candidozyma auris; procedure, shortened: as §1
[14] = test system: [Candida] auris; test: Antifungal activity against Candida auris AR Bank # 388 assessed as fungal growth inhibition by double dilution method; format: functional; settings: Candidozyma auris; procedure, shortened: as §1
[15] = test system: HEK293; test: Cytotoxicity against human HEK-293 cells assessed as reduction in cell viability at 31.3 microg/ml; format: toxicity, cell-based; settings: dose 31.3 µg/ml; procedure, shortened: as §3
[16] = test system: Candida albicans; test: Antifungal activity against Candida albicans ATCC 10231 assessed as fungal growth inhibition by double dilution method; format: functional; procedure, shortened: as §1
[17] = test system: [Candida] auris; test: Antifungal activity against Candida auris AR Bank # 383 assessed as fungal growth inhibition by double dilution method; format: functional; settings: Candidozyma auris; procedure, shortened: as §1
[18] = test system: Aspergillus fumigatus; test: Antifungal activity against Aspergillus fumigatus NRRL 163 assessed as fungal growth inhibition by double dilution method; format: functional
[19] = test system: Aspergillus flavus; test: Antifungal activity against Aspergillus flavus ATCC MYA-3631 assessed as fungal growth inhibition by double dilution method; format: functional
[20] = test system: Candida albicans; test: Antifungal activity against itraconazole/fluconazole resistant Candida albicans ATCC MYA-1237 assessed as fungal growth inhibition by double dilution method; format: functional; procedure, shortened: as §2
[21] = test system: [Candida] auris; test: Antifungal activity against Candida auris AR Bank # 381 assessed as fungal growth inhibition by double dilution method; format: functional; settings: Candidozyma auris; procedure, shortened: as §1
[22] = test system: Candida albicans; test: Antifungal activity against Candida albicans ATCC 64124 assessed as fungal growth inhibition by double dilution method; format: functional; procedure, shortened: as §2
[23] = test system: Candida albicans; test: Antifungal activity against itraconazole/fluconazole susceptible Candida albicans ATCC MYA-2310 assessed as fungal growth inhibition by double dilution method; format: functional; procedure, shortened: as §2
[24] = test system: Aspergillus fumigatus; test: Antifungal activity against Aspergillus fumigatus NRRL 5109 assessed as fungal growth inhibition by double dilution method; format: functional
[25] = test system: Aspergillus terreus; test: Antifungal activity against Aspergillus terreus ATCC MYA-3633 assessed as fungal growth inhibition by double dilution method; format: functional
[26] = test system: Saccharomyces cerevisiae; test: Antifungal activity against Saccharomyces cerevisiae AR Bank # 399 assessed as fungal growth inhibition by double dilution method; format: functional; procedure, shortened: as §1
[27] = test system: Candida albicans; test: Antifungal activity against itraconazole/fluconazole resistant Candida albicans ATCC MYA-1003 assessed as fungal growth inhibition by double dilution method; format: functional; procedure, shortened: as §2
[28] = test system: J774.A1; test: Cytotoxicity against J774A.1 cells assessed as reduction in cell viability at 31.3 microg/ml; format: toxicity, cell-based; settings: mouse, dose 31.3 µg/ml; procedure, shortened: as §3
[29] = test system: Nakaseomyces glabratus; test: Antifungal activity against Candida glabrata ATCC 2001 assessed as fungal growth inhibition by double dilution method; format: functional; procedure, shortened: as §1
[30] = test system: Pichia kudriavzevii; test: Antifungal activity against Pichia kudriavzevii ATCC 6258 assessed as fungal growth inhibition by double dilution method; format: functional; procedure, shortened: as §1
[31] = test system: [Candida] auris; test: Antifungal activity against Candida auris AR Bank # 389 assessed as fungal growth inhibition by double dilution method; format: functional; settings: Candidozyma auris; procedure, shortened: as §1
[32] = test system: Nakaseomyces glabratus; test: Antifungal activity against Candida glabrata ATCC 22019 assessed as fungal growth inhibition by double dilution method; format: functional; procedure, shortened: as §1
[33] = test system: [Candida] auris; test: Antifungal activity against Candida auris AR Bank # 0390 assessed as fungal growth inhibition by double dilution method; format: functional; settings: Candidozyma auris; procedure, shortened: as §1
[34] = test system: Candida duobushaemulonii; test: Antifungal activity against Candida duobushaemulonii AR Bank # 391 assessed as fungal growth inhibition by double dilution method; format: functional; settings: Candidozyma duobushaemuli; procedure, shortened: as §1
[35] = test system: [Candida] auris; test: Antifungal activity against Candida auris AR Bank # 0384 assessed as fungal growth inhibition by double dilution method; format: functional; settings: Candidozyma auris; procedure, shortened: as §1
[36] = test system: [Candida] haemuloni; test: Antifungal activity against Candida haemulonii AR Bank # 393 assessed as fungal growth inhibition by double dilution method; format: functional; settings: Candidozyma haemuli; procedure, shortened: as §1
[37] = test system: Candida albicans; test: Antifungal activity against itraconazole/fluconazole susceptible Candida albicans ATCC MYA-2876 assessed as fungal growth inhibition by double dilution method; format: functional; procedure, shortened: as §2
[38] = test system: [Candida] auris; test: Antifungal activity against Candida auris AR Bank # 387 assessed as fungal growth inhibition by double dilution method; format: functional; settings: Candidozyma auris; procedure, shortened: as §1
[39] = test system: Cryptococcus neoformans; test: Antifungal activity against Cryptococcus neoformans ATCC MYA-895 assessed as fungal growth inhibition by double dilution method; format: functional; procedure, shortened: as §1
[40] = test system: Kodamaea ohmeri; test: Antifungal activity against Kodamaea ohmeri AR Bank # 396 assessed as fungal growth inhibition by double dilution method; format: functional; procedure, shortened: as §1
[41] = test system: [Candida] haemuloni; test: Antifungal activity against Candida haemulonii AR Bank # 395 assessed as fungal growth inhibition by double dilution method; format: functional; settings: Candidozyma haemuli; procedure, shortened: as §1
[42] = test system: [Candida] auris; test: Antifungal activity against Candida auris AR Bank # 385 assessed as fungal growth inhibition by double dilution method; format: functional; settings: Candidozyma auris; procedure, shortened: as §1

Which MIC [1] does the source give for `COc1ccc(NNC(=O)c2cnccn2)cc1` here?
Its MIC is 0.98 µg/mL (≈ 4.01 µM).

And the MIC [2]?
The MIC was 31.3 µg/mL (≈ 128 µM).

And the MIC [3]?
Its MIC is 0.98 µg/mL (≈ 4.01 µM).

And the MIC [4]?
Its MIC is 0.98 µg/mL (≈ 4.01 µM).

What about the MIC [5] of the same compound?
Its MIC is 0.49 µg/mL (≈ 2.01 µM).

And the MIC [6]?
Its MIC is 0.98 µg/mL (≈ 4.01 µM).

And the MIC [7]?
The MIC was 0.98 µg/mL (≈ 4.01 µM).

And the MIC [8]?
Its MIC is 0.49 µg/mL (≈ 2.01 µM).

What about the MIC [9] of the same compound?
The MIC was 0.49 µg/mL (≈ 2.01 µM).

And the Activity [10]?
Its Activity is “Non-Toxic”.

What about the MIC [11] of the same compound?
The MIC was 0.49 µg/mL (≈ 2.01 µM).

And the MIC [12]?
The MIC was 0.98 µg/mL (≈ 4.01 µM).

And the MIC [13]?
Its MIC is 0.98 µg/mL (≈ 4.01 µM).

And the MIC [14]?
Its MIC is 0.98 µg/mL (≈ 4.01 µM).

And the Activity [15]?
The Activity was “Non-Toxic”.

And the MIC [16]?
The MIC was 0.49 µg/mL (≈ 2.01 µM).

What about the MIC [17] of the same compound?
The MIC was 0.98 µg/mL (≈ 4.01 µM).

And the MIC [18]?
The MIC was 31.3 µg/mL (≈ 128 µM).

And the MIC [19]?
Its MIC is > 31.3 µg/mL.

What about the MIC [20] of the same compound?
Its MIC is 0.98 µg/mL (≈ 4.01 µM).

And the MIC [21]?
Its MIC is 1.95 µg/mL (≈ 7.98 µM).

And the MIC [22]?
Its MIC is 0.98 µg/mL (≈ 4.01 µM).

And the MIC [23]?
Its MIC is 1.95 µg/mL (≈ 7.98 µM).

What about the MIC [24] of the same compound?
The MIC was 31.3 µg/mL (≈ 128 µM).

And the MIC [25]?
The MIC was > 31.3 µg/mL.

And the MIC [26]?
The MIC was 0.98 µg/mL (≈ 4.01 µM).

What about the MIC [27] of the same compound?
The MIC was 1.95 µg/mL (≈ 7.98 µM).

And the Activity [28]?
The Activity was “Non-Toxic”.

What about the MIC [29] of the same compound?
Its MIC is 0.98 µg/mL (≈ 4.01 µM).

And the MIC [30]?
The MIC was 0.98 µg/mL (≈ 4.01 µM).

What about the MIC [31] of the same compound?
The MIC was 0.98 µg/mL (≈ 4.01 µM).

What about the MIC [32] of the same compound?
Its MIC is 3.9 µg/mL (≈ 16 µM).

And the MIC [33]?
The MIC was 0.49 µg/mL (≈ 2.01 µM).

What about the MIC [34] of the same compound?
Its MIC is 0.49 µg/mL (≈ 2.01 µM).

What about the MIC [35] of the same compound?
The MIC was 0.49 µg/mL (≈ 2.01 µM).

And the MIC [36]?
The MIC was 0.24 µg/mL (≈ 0.983 µM).

What about the MIC [37] of the same compound?
The MIC was 1.95 µg/mL (≈ 7.98 µM).

And the MIC [38]?
Its MIC is 1.95 µg/mL (≈ 7.98 µM).

What about the MIC [39] of the same compound?
Its MIC is 0.98 µg/mL (≈ 4.01 µM).

And the MIC [40]?
Its MIC is 0.98 µg/mL (≈ 4.01 µM).

And the MIC [41]?
Its MIC is 0.49 µg/mL (≈ 2.01 µM).

What about the MIC [42] of the same compound?
The MIC was 0.98 µg/mL (≈ 4.01 µM).
